{"source": "ChEMBL document CHEMBL4017487", "about": "“Design and Synthesis of γ- and δ-Lactam M1 Positive Allosteric Modulators (PAMs): Convulsion and Cholinergic Toxicity of an M1-Selective PAM with Weak Agonist Activity” (J Med Chem, 2017)", "key": {"[1]": {"target": "T1, Muscarinic acetylcholine receptor M1 (Homo sapiens, UniProt P11229)", "T1 sequence (P11229 whole entry)": "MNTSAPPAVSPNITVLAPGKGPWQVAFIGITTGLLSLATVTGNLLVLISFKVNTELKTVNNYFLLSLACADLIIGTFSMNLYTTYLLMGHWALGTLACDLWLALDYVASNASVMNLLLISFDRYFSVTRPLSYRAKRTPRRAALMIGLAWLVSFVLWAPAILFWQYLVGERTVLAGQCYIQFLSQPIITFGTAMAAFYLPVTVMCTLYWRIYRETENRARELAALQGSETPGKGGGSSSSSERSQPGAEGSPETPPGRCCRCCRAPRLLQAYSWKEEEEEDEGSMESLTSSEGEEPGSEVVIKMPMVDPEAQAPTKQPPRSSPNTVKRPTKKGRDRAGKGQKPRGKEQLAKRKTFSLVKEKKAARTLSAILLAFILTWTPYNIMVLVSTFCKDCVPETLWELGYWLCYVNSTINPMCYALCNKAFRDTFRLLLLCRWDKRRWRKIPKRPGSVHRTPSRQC", "assay": "Positive allosteric modulation of human muscarinic acetylcholine receptor M1 expressed in CHO cells assessed as increase in acetylcholine-induced calcium mobilization preincubated for 10 mins followed by acetylcholine addition by Fluo-8-AM dye based FLIPR assay", "format": "ADME, cell-based", "outline": "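M1 potentiation (PAM) format: calcium mobilization read on a FLIPR plate reader with an EC20 concentration of ACh present. EC50 is the geometric mean of at least three experiments.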"}, "[2]": {"assay": "Unbound plasma concentration in iv or po dosed mouse", "format": "ADME, organism-based"}, "[3]": {"target": "T2, Muscarinic acetylcholine receptor M4 (Homo sapiens, UniProt P08173)", "T2 sequence (P08173 whole entry)": "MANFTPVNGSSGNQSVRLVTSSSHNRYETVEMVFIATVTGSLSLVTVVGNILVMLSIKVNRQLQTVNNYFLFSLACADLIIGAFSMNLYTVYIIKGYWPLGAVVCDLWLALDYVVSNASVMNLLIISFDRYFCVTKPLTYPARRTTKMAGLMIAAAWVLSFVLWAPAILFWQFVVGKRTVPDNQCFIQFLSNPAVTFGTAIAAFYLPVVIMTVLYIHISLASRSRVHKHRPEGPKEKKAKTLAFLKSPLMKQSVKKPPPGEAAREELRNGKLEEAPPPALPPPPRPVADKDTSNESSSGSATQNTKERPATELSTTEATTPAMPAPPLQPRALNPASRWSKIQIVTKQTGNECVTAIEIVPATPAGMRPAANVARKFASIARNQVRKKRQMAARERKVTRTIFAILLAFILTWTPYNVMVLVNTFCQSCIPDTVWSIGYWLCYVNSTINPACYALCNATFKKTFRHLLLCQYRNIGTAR", "assay": "Positive allosteric modulation of human muscarinic acetylcholine receptor M4 expressed in CHO cells assessed as increase in acetylcholine-induced cAMP accumulation up to 10 uM after 2 hrs by cAMP-Glo assay", "format": "cell-based", "outline": "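Recombinant functional human M2–M5 assays, each run in agonist and PAM modes at concentrations up to 10 μM.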"}, "[4]": {"target": "Dual 3',5'-cyclic-AMP and -GMP phosphodiesterase 11A (Homo sapiens, UniProt Q9HCR9)", "sequence (Q9HCR9 whole entry)": "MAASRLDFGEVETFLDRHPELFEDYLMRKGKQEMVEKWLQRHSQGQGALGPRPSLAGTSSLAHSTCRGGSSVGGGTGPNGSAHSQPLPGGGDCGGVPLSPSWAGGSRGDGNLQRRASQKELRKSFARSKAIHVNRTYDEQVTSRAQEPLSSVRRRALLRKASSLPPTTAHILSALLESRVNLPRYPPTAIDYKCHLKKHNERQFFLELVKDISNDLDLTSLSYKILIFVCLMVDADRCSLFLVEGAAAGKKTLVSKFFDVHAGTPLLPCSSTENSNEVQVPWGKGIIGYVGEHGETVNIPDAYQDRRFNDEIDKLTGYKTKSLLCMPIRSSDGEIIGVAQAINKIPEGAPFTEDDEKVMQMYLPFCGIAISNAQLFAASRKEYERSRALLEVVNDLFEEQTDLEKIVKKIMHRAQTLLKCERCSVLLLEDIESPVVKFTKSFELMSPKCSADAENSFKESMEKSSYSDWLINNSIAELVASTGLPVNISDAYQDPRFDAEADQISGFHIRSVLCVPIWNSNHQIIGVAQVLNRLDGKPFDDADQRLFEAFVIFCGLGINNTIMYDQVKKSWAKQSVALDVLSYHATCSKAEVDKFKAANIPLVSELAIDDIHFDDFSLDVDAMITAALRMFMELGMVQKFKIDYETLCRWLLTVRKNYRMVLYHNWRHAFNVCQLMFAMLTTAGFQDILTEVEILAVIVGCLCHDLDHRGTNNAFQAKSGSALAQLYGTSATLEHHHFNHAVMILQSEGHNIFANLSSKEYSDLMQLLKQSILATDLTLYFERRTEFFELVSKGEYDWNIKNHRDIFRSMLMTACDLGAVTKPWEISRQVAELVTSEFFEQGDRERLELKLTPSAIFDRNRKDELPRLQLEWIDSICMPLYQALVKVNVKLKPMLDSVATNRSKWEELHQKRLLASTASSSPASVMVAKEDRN", "assay": "Inhibition of PDE11A4 (unknown origin)"}, "[5]": {"target": "T3, Muscarinic acetylcholine receptor M1 (Rattus norvegicus, UniProt P08482)", "T3 sequence (P08482 whole entry)": "T1 sequence (P11229 whole entry) with A5V, T254S, P309S, R320K, A337G, I413V", "assay": "Positive allosteric modulation of muscarinic acetylcholine receptor M1 in Sprague-Dawley rat brain hippocampal slices assessed as increase in carbachol-induced firing rate at CA1 pyramidal neurons at 3 uM after 10 mins in presence of M1 antagonist VU0255035 by electrophysiology method", "outline": "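Hippocampal CA1 spike-rate assay in PAM mode (EC20 carbachol) with a reportedly M1-selective muscarinic antagonist added to the slices.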"}, "Canis familiaris [6]": {"tested_on": "Canis familiaris", "assay": "Cholinergic toxicity in dog assessed as salivation at 15 mg/kg, po administered as single dose using spray dried dispersion formulation after 1 hr", "format": "organism-based, Canis lupus familiaris", "conditions": "in vivo; call rule not given here", "outline": "(§1)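 Dog single oral dose escalation: 1/sex at 5 mg/kg for each formulation; 1 female at 15 mg/kg. Spray-dried dispersion: 23% drug loading with 0.5% methylcellulose and 100 mM citrate buffer. Clinical signs timed in approximate hours postdose; unbound plasma Cmax.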"}, "[7]": {"target": "T1, Muscarinic acetylcholine receptor M1", "assay": "Ratio of positive allosteric modulation of human muscarinic acetylcholine receptor M1 expressed in CHO cells assessed as increase in acetylcholine-induced calcium mobilization by measuring functional co-operativity with acetylcholine to Kb human muscarinic acetylcholine receptor M1 expressed in CHO cells assessed as increase in calcium mobilization", "format": "ADME, cell-based"}, "[8]": {"target": "T1, Muscarinic acetylcholine receptor M1", "assay": "Agonist activity at human muscarinic acetylcholine receptor M1 expressed in CHO cells at 30 uM by beta-arrestin recruitment assay relative to acetylcholine", "format": "cell-based"}, "Brain [9]": {"tested_on": "Brain", "assay": "Unbound brain concentration in amphetamine-induced hyperlocomotion C57BL/6 mouse at 0.3 mg/kg, sc measured after 1 hr by LC-MS/MS analysis", "format": "ADME, organism-based", "conditions": "in vivo", "outline": "(§2)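 Satellite group of C57BL/6 mice from the amphetamine-stimulated locomotor study, N = 2/dose at 0.32, 1 and 3.2 mg/kg. Dosed sc as a solution in 10/90 Cremophor/water. Unbound plasma and brain concentrations measured at T = 1 h.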"}, "Plasma": {"tested_on": "Plasma", "assay": "Unbound plasma concentration in amphetamine-induced hyperlocomotion C57BL/6 mouse at 1 mg/kg, sc measured after 1 hr by LC-MS/MS analysis", "format": "ADME, organism-based", "conditions": "in vivo", "outline": "as §2"}, "Brain [10]": {"tested_on": "Brain", "assay": "Unbound brain concentration in scopolamine-induced memory impairment Wistar rat model at 1 mg/kg, sc measured after 1.25 hrs by LC-MS/MS analysis", "format": "ADME, organism-based", "conditions": "in vivo"}, "Rattus norvegicus": {"tested_on": "Rattus norvegicus", "assay": "Toxicity in rat assessed as unbound plasma concentration required for convulsions at 45 mg/kg, po administered as single dose after 1 to 6 hrs", "format": "organism-based", "conditions": "in vivo"}, "Canis familiaris [11]": {"tested_on": "Canis familiaris", "assay": "Cholinergic toxicity in dog assessed as transient salivation at 5 mg/kg, po administered as single dose using spray dried dispersion formulation after 1 to 4 hrs", "format": "organism-based, Canis lupus familiaris", "conditions": "in vivo", "outline": "as §1"}}, "note": "Substitutions are numbered along the chain they refer to."}
{"compound": "Cc1cc2c(cc1Cc1ccc(-c3cocn3)cc1)C(=O)N([C@H]1CCOC[C@@H]1O)C2", "values": [{"measurement": "EC50", "setting": "[1]", "result": 0.047, "unit": "µM"}, {"measurement": "fraction unbound", "setting": "[2]", "result": 0.013}, {"measurement": "Activity", "setting": "[3]", "result": "Not Active"}, {"measurement": "IC50", "setting": "[4]", "result": 5.06, "unit": "µM"}, {"measurement": "Activity", "setting": "[5]", "result": "Not Active"}, {"measurement": "Activity", "setting": "Canis familiaris [6]", "result": "Toxic"}, {"measurement": "Ratio", "setting": "[7]", "result": 70}, {"measurement": "Activity", "setting": "[8]", "result": 50, "unit": "%"}, {"measurement": "Drug uptake(free)", "setting": "Brain [9]", "result": 3.8, "unit": "nM"}, {"measurement": "Cp(f)", "setting": "Plasma", "result": 0.046, "unit": "µM"}, {"measurement": "Drug uptake(free)", "setting": "Brain [10]", "result": 13, "unit": "nM"}, {"measurement": "Cp(f)", "setting": "Rattus norvegicus", "result": 2.31, "unit": "µM"}, {"measurement": "Activity", "setting": "Canis familiaris [11]", "result": "Toxic"}]}
